Bioassay records (PubChem BioAssay)
HCV NS3 hel inh = inhibitors of HCV NS3 helicase, primary screen, biochemical, Cy5 molecular beacon fluorescence; Hepatitis C virus NS3 helicase; NS3 helicase DNA unwinding; inhibition, % at 10.9 µM; 290,000 tested, 0.56% active;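 active = inhibition above the mean of all tested compounds plus 3 SD, set per campaign, cut at about 35% in these data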;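 also: 0% = DMSO wells and 100% = thioflavine S control wells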
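Measured by: Cy5 fluorescence, 0 and 60 min reads / Assay system: NS3 helicase fragment of HCV / Control set: low DMSO, high thioflavine S at 110 µM / Times: 1 h reaction at 25 °C, ATP-initiated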
MEKK2wt PB1 HTS = modulators of MEK5 binding to wildtype MEKK2, primary screen, biochemical, multiplex bead flow cytometry, Alexa488-MEK5. AID 1531, 2009. 290,000 tested, 1.1% active. binding response (% of control), % at 10 µM. Alexa488-MEK5 binding to MEKK2 WT; actives lie on both sides. Mitogen-activated protein kinase kinase kinase 2 (Homo sapiens), Q9Y2U5; in the data active = binding response below about 67% or above about 130%
MEKK3 PB1 HTS = modulators of MEKK3-MEK5 PB1 binding, primary screen, biochemical, wildtype MEKK3, multiplex bead flow cytometry, Alexa488-MEK5; Mitogen-activated protein kinase kinase kinase 3 (Homo sapiens), Q99759; bead-based flow cytometry, Alexa488-MEK5 binding to MEKK3; actives lie on both sides; 0 = blocked by unlabeled MEK5, 100 = vehicle; binding response (% of control), % at 10 µM; 290,000 tested, 1.4% active; AID 1529, 2009;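 active = binding response more than 3 SD above or below the average of its plate-row segment, actives on both sides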;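 also: Alexa488 bead fluorescence after subtracting the streptavidin-only scavenger bead signal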
Target sequence (Q99759 whole entry, looked up): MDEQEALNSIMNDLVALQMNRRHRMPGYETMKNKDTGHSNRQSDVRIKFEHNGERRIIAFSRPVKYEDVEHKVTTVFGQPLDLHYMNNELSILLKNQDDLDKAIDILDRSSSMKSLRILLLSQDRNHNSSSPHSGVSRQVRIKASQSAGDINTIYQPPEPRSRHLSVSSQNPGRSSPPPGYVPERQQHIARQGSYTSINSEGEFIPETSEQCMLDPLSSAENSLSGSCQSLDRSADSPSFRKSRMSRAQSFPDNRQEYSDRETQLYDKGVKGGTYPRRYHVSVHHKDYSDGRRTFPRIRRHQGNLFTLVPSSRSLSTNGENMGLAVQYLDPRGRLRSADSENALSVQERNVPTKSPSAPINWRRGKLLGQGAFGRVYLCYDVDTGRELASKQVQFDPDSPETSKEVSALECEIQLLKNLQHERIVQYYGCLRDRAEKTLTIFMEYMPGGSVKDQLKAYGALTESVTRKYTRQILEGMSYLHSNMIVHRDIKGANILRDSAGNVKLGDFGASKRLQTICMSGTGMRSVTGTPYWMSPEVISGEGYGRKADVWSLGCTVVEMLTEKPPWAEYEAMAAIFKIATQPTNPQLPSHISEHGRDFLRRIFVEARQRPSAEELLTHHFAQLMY
DNA FID counter = compounds displacing fluorescent DNA intercalator, primary screen, artefact control for HCV NS3 helicase inhibitor project, biochemical, FID fluorescence; 290,000 tested, 0.17% active; inhibition, % at 7.9 µM; DNA fluorescent intercalator displacement; AID 1845, 2009; in the data active = inhibition above about 37%;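 also: 0% = vehicle and 100% = reference compound; higher means more ethidium bromide displaced from hairpin DNA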
T cruzi repl = inhibitors of intracellular T. cruzi growth, primary screen, luminescence, NIH3T3 host cells | 300,000 tested, 1.4% active | inhibition, % (no concentration beside the values) | T. cruzi beta-gal in NIH3T3, 90 h | AID 1885, 2009;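 active = mean inhibition across valid replicates above about 55%, limit read from the data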;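 also: signal also drops with host cell toxicity which is not excluded here; 0% = plate median of DMSO wells and 100% = zero luminescence signal; higher percent means less beta-gal luminescence so fewer parasites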
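System – NIH/3T3 host cells with β-galactosidase reporter T. cruzi · Doses – single 50 nL compound addition per well in DMSO · Reagent – 5000 T. cruzi trypomastigotes/well · Medium – Low-serum DMEM with 2% FBS · Timing – ≥90 h infection period, 3 h prior cell attachment · Evaluation – parasite load inhibition, % · Technique – GalScreen luminescence, 60 min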
MEKK2 mut-MEK5 = MEK5 binding signal on mutant MEKK2 PB1, primary screen, biochemical, multiplex bead flow cytometry, Alexa488-MEK5 | Alexa488-MEK5 binding to MEKK2 mutant | percent response, % at 10 µM | 290,000 tested, 0.35% active; in the data active = percent response above about 24%, passing the limit was not always enough
MEKK2wt confirm = modulators of MEK5 binding to wildtype MEKK2, confirmation, biochemical, single concentration, multiplex bead flow cytometry | shares compounds with MEKK3 PB1 HTS | Alexa488-MEK5 binding to MEKK2 WT; actives lie on both sides | binding response (% of control), % at 10 µM | 5,900 tested, 2.4% active | AID 1892, 2009; in the data active = binding response below about 16% or above about 210%; inactive = in between
MEKK2mut-MEK5 = mutant MEKK2 PB1-MEK5 binding signal retest – biochemical, single concentration, multiplex bead flow cytometry, confirmation; shares compounds with MEKK3 PB1 HTS; 5,900 tested, 2% active; Alexa488-MEK5 binding to MEKK2 mutant; percent response, % at 10 µM; AID 1893, 2009; in the data active = percent response mostly above about 71%, no sharp cut-off; inactive = mostly below about 38%;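 also: higher means compound restores mutant binding toward wildtype level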
MEKK3-MEK5 inh = MEKK3 wild-type PB1 binding to MEK5, inhibitors, confirmation, biochemical, bead multiplex flow cytometry, single concentration, wildtype; Alexa488-MEK5 binding to MEKK3; hits give low values; shares compounds with MEKK3 PB1 HTS; AID 1894, 2009; 5,900 tested, 1.8% active; binding response (% of control), % at 10 µM;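 active = binding response below 72% of control, or above a set upper limit, though filed actives all read lower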;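 also: 100% = DMSO only wells and 0% = binding blocked by excess unlabeled MEK5; lower values mean stronger disruption of MEK5 binding to MEKK3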
* hit, by the source's call; / = no result given; [ ] = dose if it differs, or a comment. A selection: hits, their analogues and other compounds. The true share with any hit is near 4.1%.

SMILES	HCV NS3 hel inh	MEKK2wt PB1 HTS	MEKK3 PB1 HTS	DNA FID counter	T cruzi repl	MEKK2 mut-MEK5	MEKK2wt confirm	MEKK2mut-MEK5	MEKK3-MEK5 inh
Cc1ccc(NC(=O)CN(C)S(=O)(=O)c2cccc3cccnc23)c(C)c1	-16	109	134*	-25	-9	27	110	9	107
O=C(NCc1ccc2c(c1)OCO2)C(C(=O)c1ccccc1)n1cc(Cl)ccc1=O (stereo unspecified)	0	106	132*	0	5	1	101	-3	102
COCCNC(=O)CCCCCNS(=O)(=O)c1ccc(C)cc1	2	102	99	1	-12	-1	/	/	/
Cc1cc(N/N=C/c2ccccc2O)c2ccccc2n1	-16	186*	108	23	10	14	135	14	102
COc1ccccc1NC(=O)CN1CCC(n2c(C)nc3cc(F)ccc32)CC1	5	2.0*[inhibitor]	2.0*[inhibitor]	-26	15	-16	106	5	106
O=C(c1ccccc1)c1nnc(-c2ccccc2F)o1	-4	-1.0*[inhibitor]	0.0*[inhibitor]	0	-6	-16	106	2	106
COc1cccc(NC(=O)CSc2nc3ccccc3nc2N2CCOCC2)c1	10	92	94	-34	-3	-6	/	/	/
Cc1cccc(/C=N/n2c(-c3cc(-c4ccccc4)n[nH]3)n[nH]c2=S)c1	0	101	138*	-2	9	0	96	-3	101
CCN(CC)CCCN(C(=O)c1cccc(C)c1)c1nc(-c2ccc(OC)cc2)cs1	-78	143*	106	19	18	14	151	22	106
CSC(=S)N/N=C(\C)c1ccccc1	12	93	99	-2	51	-6	/	/	/
Cn1c(=O)n(Cc2ccc(Cl)cc2)c(=O)c2c1nc1n2CCN1Cc1ccco1	-9	113	109	-2	-6	5	/	/	/
O=C1CCC(=O)N1CCC(c1ccc(F)cc1)c1ccco1 (stereo unspecified)	1	100	104	-16	-2	5	/	/	/
Cc1cc(NC(=O)CCN2CCC(C)CC2)ccc1Br	-21	119	108	10	-1	12	/	/	/
COC(=O)CSc1nnc(COc2cccc3ccccc23)o1	-2	117	116	-27	-21	28*	105	4	108
Cc1cc(C)c(C(=O)Nn2c(C)nc3ccccc3c2=O)cc1C	-4	104	98	-8	1	3	/	/	/
CCc1ccc2c(CN3CCN(S(=O)(=O)c4cccs4)CC3)cc(=O)oc2c1	-1	100	135*	-3	20	1	92	-8	98
CSCCC(NC(=O)c1ccco1)C(=O)N1CC=C(c2ccccc2)CC1 (stereo unspecified)	-14	107	103	-33	-1	3	/	/	/
COc1ccc(OCCOc2ccc(C)nc2[N+](=O)[O-])cc1	-2	104	106	3	-5	4	/	/	/
C=CCNC(=S)NC(=O)c1ccc(C)c(Br)c1	9	101	102	-11	-13	4	/	/	/
COc1ccccc1N(CC(=O)NC1CCCC1)C(=O)CCCC(=O)Nc1ccccn1	-8	101	102	-32	6	-2	/	/	/
